The structures appear in SMILES notation. The source made the active and inactive calls. The rule behind the calls is not given here.

For one test, the system named is Echinochloa crus-galli. Nature of the test: Herbicidal activity against Echinochloa crus-galli (barnyard grass) assessed as induction of yellow symptoms of leaves 7 days post compound treatment. Format: functional, organism-based.
Conditions: not given
`CCOc1ccc([C@@H]2OC(=S)N(C(=O)Nc3ccccc3OCC)[C@@H]2C)cn1` (relative stereo): the outcome was Active.

For the molecule `CCOc1ccccc1NC(=O)N1C(=S)O[C@@H](c2ccc(Cl)nc2)[C@H]1C` (relative stereo), the result was Active.

As to `C[C@@H]1[C@H](c2ccncc2)OC(=S)N1C(=O)Nc1ccccc1[N+](=O)[O-]` (relative stereo), the outcome was Active.

As to `C[C@@H]1[C@H](c2ccccn2)OC(=S)N1C(=O)NC1CCCCC1` (relative stereo), the outcome was Active.

As for `C[C@@H]1[C@H](c2ccncc2)OC(=S)N1C(=O)NC1CCCCC1` (relative stereo), the outcome was Active.

On to `C[C@@H]1[C@H](c2ccc(OCC(F)(F)F)nc2)OC(=S)N1C(=O)NC1CCCCC1` (relative stereo), for which the outcome was Active.

The test system of a further test is Brassica rapa subsp. oleifera. Nature of the test: Herbicidal activity against Brassica rapa subsp. oleifera assessed as growth inhibition rate at 100 mg/L 7 days post compound treatment. The class given is functional. The following applies: 168 h, read-out: GI. The method in brief: (§1)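 Compound dissolved in DMF and diluted to the test concentration with water containing emulsifier 0201 (anionic/nonionic surfactant, 0.1 g L-1). Seeds were sown once the agar cooled and kept at 24 ± 1 °C under 3000 lx light for 7 days. Read-out was root growth inhibition (%) versus control, in three replicates of 150 seeds per species per concentration.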
For `CCOc1ccc([C@@H]2OC(=S)N(C(=O)Nc3ccccc3OCC)[C@@H]2C)cn1` (relative stereo), the inhibition of growth at 100 µg/mL is 0%.

Turning to `CCOc1ccccc1NC(=O)N1C(=S)O[C@@H](c2ccc(Cl)nc2)[C@H]1C` (relative stereo), the inhibition of growth at 100 µg/mL amounted to 90%.

Consider `C[C@@H]1[C@H](c2ccncc2)OC(=S)N1C(=O)Nc1ccccc1[N+](=O)[O-]` (relative stereo), for which the inhibition of growth at 100 µg/mL was found to be 50%.

Take `C[C@@H]1[C@H](c2ccccn2)OC(=S)N1C(=O)NC1CCCCC1` (relative stereo): the inhibition of growth at 100 µg/mL was determined as 0%.

With `C[C@@H]1[C@H](c2ccncc2)OC(=S)N1C(=O)NC1CCCCC1` (relative stereo), the inhibition of growth at 100 µg/mL worked out at 80%.

For the molecule `C[C@@H]1[C@H](c2ccc(OCC(F)(F)F)nc2)OC(=S)N1C(=O)NC1CCCCC1` (relative stereo), the inhibition of growth at 100 µg/mL worked out at 40%.

For the next test, the system named is Digitaria sanguinalis. Nature of the test: Herbicidal activity against Digitaria sanguinalis (hairy crabgrass) assessed as growth inhibition rate at 100 mg/L 7 days post compound treatment. The class given is functional. The following applies: 168 h, read-out: GI. The method in brief:
as §1
For the molecule `CCOc1ccc([C@@H]2OC(=S)N(C(=O)Nc3ccccc3OCC)[C@@H]2C)cn1` (relative stereo), the inhibition of growth at 100 µg/mL was determined as 80%.

For the molecule `CCOc1ccccc1NC(=O)N1C(=S)O[C@@H](c2ccc(Cl)nc2)[C@H]1C` (relative stereo), the inhibition of growth at 100 µg/mL amounted to 80%.

Consider `C[C@@H]1[C@H](c2ccncc2)OC(=S)N1C(=O)Nc1ccccc1[N+](=O)[O-]` (relative stereo), for which the inhibition of growth at 100 µg/mL is 70%.

As for `C[C@@H]1[C@H](c2ccccn2)OC(=S)N1C(=O)NC1CCCCC1` (relative stereo), the inhibition of growth at 100 µg/mL turned out to be 70%.

As to `C[C@@H]1[C@H](c2ccncc2)OC(=S)N1C(=O)NC1CCCCC1` (relative stereo), the inhibition of growth at 100 µg/mL turned out to be 80%.

For the molecule `C[C@@H]1[C@H](c2ccc(OCC(F)(F)F)nc2)OC(=S)N1C(=O)NC1CCCCC1` (relative stereo), the inhibition of growth at 100 µg/mL was 70%.

The test system of the next test is Eclipta prostrata. In words: Herbicidal activity against Eclipta prostrata assessed as growth inhibition rate at 100 mg/L 7 days post compound treatment. The following applies: 168 h, read-out: GI. The class given is functional. The method in brief:
as §1
Take `CCOc1ccc([C@@H]2OC(=S)N(C(=O)Nc3ccccc3OCC)[C@@H]2C)cn1` (relative stereo): the inhibition of growth at 100 µg/mL stood at 20%.

In the case of `CCOc1ccccc1NC(=O)N1C(=S)O[C@@H](c2ccc(Cl)nc2)[C@H]1C` (relative stereo), the inhibition of growth at 100 µg/mL was 90%.

Turning to `C[C@@H]1[C@H](c2ccncc2)OC(=S)N1C(=O)Nc1ccccc1[N+](=O)[O-]` (relative stereo), the inhibition of growth at 100 µg/mL was 80%.

For the molecule `C[C@@H]1[C@H](c2ccccn2)OC(=S)N1C(=O)NC1CCCCC1` (relative stereo), the inhibition of growth at 100 µg/mL was determined as 80%.

`C[C@@H]1[C@H](c2ccncc2)OC(=S)N1C(=O)NC1CCCCC1` (relative stereo): the inhibition of growth at 100 µg/mL stood at 85%.

As for `C[C@@H]1[C@H](c2ccc(OCC(F)(F)F)nc2)OC(=S)N1C(=O)NC1CCCCC1` (relative stereo), the inhibition of growth at 100 µg/mL was determined as 80%.

In the next test the test system is Sorghum bicolor. Nature of the test: Herbicidal activity against Sorghum bicolor assessed as growth inhibition rate at 100 mg/L 7 days post compound treatment. The class given is functional. The following applies: 168 h, read-out: GI. The method in brief: as §1
Regarding `CCOc1ccc([C@@H]2OC(=S)N(C(=O)Nc3ccccc3OCC)[C@@H]2C)cn1` (relative stereo), the inhibition of growth at 100 µg/mL was 0%.

In the case of `CCOc1ccccc1NC(=O)N1C(=S)O[C@@H](c2ccc(Cl)nc2)[C@H]1C` (relative stereo), the inhibition of growth at 100 µg/mL amounted to 70%.

On to `C[C@@H]1[C@H](c2ccncc2)OC(=S)N1C(=O)Nc1ccccc1[N+](=O)[O-]` (relative stereo), for which the inhibition of growth at 100 µg/mL was found to be 70%.

In the case of `C[C@@H]1[C@H](c2ccccn2)OC(=S)N1C(=O)NC1CCCCC1` (relative stereo), the inhibition of growth at 100 µg/mL was found to be 0%.

Regarding `C[C@@H]1[C@H](c2ccncc2)OC(=S)N1C(=O)NC1CCCCC1` (relative stereo), the inhibition of growth at 100 µg/mL was 30%.

For `C[C@@H]1[C@H](c2ccc(OCC(F)(F)F)nc2)OC(=S)N1C(=O)NC1CCCCC1` (relative stereo), the inhibition of growth at 100 µg/mL stood at 60%.

A further test has as its system Echinochloa crus-galli. Nature of the test: Herbicidal activity against Echinochloa crus-galli (barnyard grass) assessed as growth inhibition rate at 100 mg/L 7 days post compound treatment. Format: functional. The following applies: 168 h, read-out: GI. The method in brief: as §1
Consider `CCOc1ccc([C@@H]2OC(=S)N(C(=O)Nc3ccccc3OCC)[C@@H]2C)cn1` (relative stereo), for which the inhibition of growth at 100 µg/mL was 50%.

Turning to `CCOc1ccccc1NC(=O)N1C(=S)O[C@@H](c2ccc(Cl)nc2)[C@H]1C` (relative stereo), the inhibition of growth at 100 µg/mL was determined as 90%.

For `C[C@@H]1[C@H](c2ccncc2)OC(=S)N1C(=O)Nc1ccccc1[N+](=O)[O-]` (relative stereo), the inhibition of growth at 100 µg/mL was found to be 60%.

Regarding `C[C@@H]1[C@H](c2ccccn2)OC(=S)N1C(=O)NC1CCCCC1` (relative stereo), the inhibition of growth at 100 µg/mL came out at 70%.

In the case of `C[C@@H]1[C@H](c2ccncc2)OC(=S)N1C(=O)NC1CCCCC1` (relative stereo), the inhibition of growth at 100 µg/mL is 90%.

Consider `C[C@@H]1[C@H](c2ccc(OCC(F)(F)F)nc2)OC(=S)N1C(=O)NC1CCCCC1` (relative stereo), for which the inhibition of growth at 100 µg/mL stood at 80%.

The subject of a further test is Echinochloa crus-galli. In words: Herbicidal activity against Echinochloa crus-galli (barnyard grass) assessed as induction weed albinism 7 days post compound treatment. The class given is functional, organism-based.
Conditions: not given
With `CCOc1ccc([C@@H]2OC(=S)N(C(=O)Nc3ccccc3OCC)[C@@H]2C)cn1` (relative stereo), the result was Active.

Consider `CCOc1ccccc1NC(=O)N1C(=S)O[C@@H](c2ccc(Cl)nc2)[C@H]1C` (relative stereo), for which the result was Active.

For `C[C@@H]1[C@H](c2ccncc2)OC(=S)N1C(=O)Nc1ccccc1[N+](=O)[O-]` (relative stereo), the outcome was Active.

Consider `C[C@@H]1[C@H](c2ccccn2)OC(=S)N1C(=O)NC1CCCCC1` (relative stereo), for which the outcome was Active.

Take `C[C@@H]1[C@H](c2ccncc2)OC(=S)N1C(=O)NC1CCCCC1` (relative stereo): the outcome was Active.

Turning to `C[C@@H]1[C@H](c2ccc(OCC(F)(F)F)nc2)OC(=S)N1C(=O)NC1CCCCC1` (relative stereo), the result was Active.

For another test, the system named is Cucumis sativus. In words: Herbicidal activity against Cucumis sativus (cucumber) assessed as growth inhibition rate at 100 mg/L 7 days post compound treatment. Format: functional. The following applies: 168 h, read-out: GI. In a few lines:
as §1
In the case of `CCOc1ccc([C@@H]2OC(=S)N(C(=O)Nc3ccccc3OCC)[C@@H]2C)cn1` (relative stereo), the inhibition of growth at 100 µg/mL was 0%.

Regarding `CCOc1ccccc1NC(=O)N1C(=S)O[C@@H](c2ccc(Cl)nc2)[C@H]1C` (relative stereo), the inhibition of growth at 100 µg/mL worked out at 90%.

For `C[C@@H]1[C@H](c2ccncc2)OC(=S)N1C(=O)Nc1ccccc1[N+](=O)[O-]` (relative stereo), the inhibition of growth at 100 µg/mL is 20%.

Take `C[C@@H]1[C@H](c2ccccn2)OC(=S)N1C(=O)NC1CCCCC1` (relative stereo): the inhibition of growth at 100 µg/mL was determined as 0%.

Take `C[C@@H]1[C@H](c2ccncc2)OC(=S)N1C(=O)NC1CCCCC1` (relative stereo): the inhibition of growth at 100 µg/mL came to 20%.

For `C[C@@H]1[C@H](c2ccc(OCC(F)(F)F)nc2)OC(=S)N1C(=O)NC1CCCCC1` (relative stereo), the inhibition of growth at 100 µg/mL was found to be 40%.

For the origin of these results see ChEMBL document CHEMBL3046806, “Synthesis and herbicidal activity of novel 3-aminocarbonyl-2-oxazolidinethione derivatives containing a substituted pyridine ring” (2006).
